In ChEMBL document CHEMBL1671867, “Novel polymyxin derivatives carrying only three positive charges are effective antibacterial agents” (Antimicrob Agents Chemother, 2008):
In brackets after ≈: the same amount, converted by molar mass. Activity calls are given as the source filed them. The rule behind the calls is not given here. Bridge positions count the residues as written; N and C are the ends. Square brackets hold non-standard residues; d marks the D form. Peptide text beside a SMILES is read from it. * marks the point of attachment. Decanoyl = CCCCCCCCCC(=O)*; Octanoyl = CCCCCCCC(=O)*; Dab = NCC[C@H](N)C(=O)O; Abu = CC[C@H](N)C(=O)O

Experiments:
Escherichia coli [1] = experiment: Antibacterial activity against Escherichia coli IH3080 assessed as reduction in bacterial count at 2 ug/ml using fresh compound stock solution; type: functional, organism-based
[2] = Inhibition of [3H]gentamicin binding to brush border membrane of renal cortex
In short: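 Brush border membrane vesicles prepared from male albino rat renal cortex by Mg2+-EGTA precipitation. Incubated with 20 μM [3H]gentamicin in 10 mM HEPES pH 7.5 with 300 mM mannitol, with or without compound, 60 min at 4°C. Then filtered, washed, and bound radioactivity counted by scintillation. IC50 fitted with the Hill equation.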

V79 = experiment: Cytotoxicity against chinese hamster V79 cells at […] to 128 ug/ml after 24 hrs; type: cell-based, Cricetulus griseus; conditions: v79, 24 h
Escherichia coli [3] = experiment: Antibacterial activity against Escherichia coli ATCC 25992 by Etest method; type: functional
In short: (§1)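 E-strip MIC on Mueller-Hinton agar without added peptide; inoculum per manufacturer, matching CLSI M2-A9.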

Enterobacter cloacae [4] = experiment: Antibacterial activity against Enterobacter cloacae CCUG52947 by Etest method in presence of 4 ug/ml NAB7067; type: functional
Klebsiella pneumoniae [5] = experiment: Antibacterial activity against Klebsiella pneumoniae CCUG45421 by Etest method in presence of 4 ug/ml NAB7063; type: functional
Escherichia coli [6] = experiment: Antibacterial activity against Escherichia coli IH3080 by Etest method in presence of NAB7061; type: functional
Pseudomonas aeruginosa [7] = experiment: (§2) Antibacterial activity against Pseudomonas aeruginosa ATCC 27853by Etest method in presence of […] NAB739; type: functional
Enterobacter cloacae [8] = experiment: Antibacterial activity against Enterobacter cloacae ATCC 23355 […] by Etest method in presence of NAB7061; type: functional
Escherichia coli [9] = experiment: Antibacterial activity against Escherichia coli IH3080 by Etest method in presence of 2 ug/ml NAB7062; type: functional
Serratia marcescens = experiment: Antibacterial activity against Serratia marcescens ATCC 8100 by Etest method in presence of 4 ug/ml NAB7072; type: functional
Enterobacter cloacae [10] = experiment: Antibacterial activity against Enterobacter cloacae ATCC 23355 […] by Etest method in presence of 1 ug/ml NAB7061; type: functional
Pseudomonas aeruginosa [11] = experiment: as §2; type: functional; remark: listed apart in the source
Acinetobacter baumannii [12] = experiment: Antibacterial activity against Acinetobacter baumannii F264 by Etest method; type: functional; in short: as §1
Escherichia coli [13] = experiment: Antibacterial activity against Escherichia coli IH3080 by Etest method; type: functional; in short: as §1
Klebsiella oxytoca [14] = experiment: Antibacterial activity against Klebsiella oxytoca CCUG51683 by Etest method in presence of 4 ug/ml NAB7066; type: functional
Escherichia coli [15] = experiment: Antibacterial activity against Escherichia coli IH3080 by Etest method in presence of 1 ug/ml NAB7061; type: functional
Escherichia coli [16] = experiment: Antibacterial activity against Escherichia coli ATCC […] by Etest method in presence of 1 ug/ml NAB7061; type: functional
Acinetobacter baumannii [17] = experiment: Antibacterial activity against Acinetobacter baumannii ATCC 19606 by Etest method; type: functional
Pseudomonas aeruginosa [18] = experiment: Antibacterial activity against Pseudomonas aeruginosa ATCC 27853by Etest method in presence of 1 ug/ml NAB739; type: functional
In short: (§3)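 MICs of the antibiotic taken from E-strips on Mueller-Hinton agar, run both with and without peptide. […] Inoculum was prepared per the strip manufacturer, matching CLSI M2-A9.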

Citrobacter freundii = experiment: Antibacterial activity against Citrobacter freundii ATCC 8090 by Etest method in presence of 4 ug/ml NAB7069; type: functional
Acinetobacter baumannii [19] = experiment: Antibacterial activity against Acinetobacter baumannii ATCC 19606 by Etest method in presence of 4 ug/ml NAB7070; type: functional
Acinetobacter baumannii [20] = experiment: Antibacterial activity against Acinetobacter baumannii by Etest method in presence of 4 ug/ml NAB7071; type: functional
Enterobacter cloacae [21] = experiment: Antibacterial activity against Enterobacter cloacae ATCC 23355 […] by Etest method in presence of 2 ug/ml NAB7062; type: functional
Klebsiella pneumoniae [22] = experiment: Antibacterial activity against Klebsiella pneumoniae ATCC 13883 by Etest method in presence of NAB7061; type: functional; in short: as §3
Klebsiella pneumoniae [23] = experiment: Antibacterial activity against Klebsiella pneumoniae by Etest method in presence of 4 ug/ml NAB7064; type: functional
Escherichia coli [24] = experiment: Antibacterial activity against Escherichia coli by Etest method in presence of 4 ug/ml NAB7061; type: functional
Acinetobacter baumannii [25] = experiment: (§4) Antibacterial activity against Acinetobacter baumannii ATCC 19606 by Etest method in presence of […] NAB739; type: functional
Acinetobacter baumannii [26] = experiment: Antibacterial activity against Acinetobacter baumannii F264 by Etest method in presence of 1 ug/ml NAB739; type: functional
Klebsiella pneumoniae [27] = experiment: Antibacterial activity against Klebsiella pneumoniae ATCC 13883 by Etest method; type: functional; in short: as §3
Proteus mirabilis = experiment: Antibacterial activity against Proteus mirabilis ATCC 29906 by Etest method in presence of 4 ug/ml NAB7073; type: functional
Klebsiella pneumoniae [28] = experiment: Antibacterial activity against Klebsiella pneumoniae ATCC 13883 by Etest method in presence of 4 ug/ml NAB7061; type: functional; in short: as §3
Acinetobacter baumannii [29] = experiment: (§5) Antibacterial activity against Acinetobacter baumannii F264 by Etest method in presence of […] NAB739; type: functional
Acinetobacter baumannii [30] = experiment: as §4; type: functional; remark: listed apart in the source
Pseudomonas aeruginosa [31] = experiment: Antibacterial activity against Pseudomonas aeruginosa ATCC 27853by Etest method; type: functional; in short: as §3
Escherichia coli [32] = experiment: Antibacterial activity against Escherichia coli NCTC13353 by Etest method in presence of 4 ug/ml NAB7062; type: functional
Acinetobacter baumannii [33] = experiment: Antibacterial activity against Acinetobacter baumannii ATCC 19606 by Etest method in presence of 1 ug/ml NAB739; type: functional
Enterobacter cloacae [34] = experiment: Antibacterial activity against Enterobacter cloacae ATCC 23355 by Etest method; type: functional; in short: as §1
Enterobacter cloacae [35] = experiment: Antibacterial activity against Enterobacter cloacae ATCC 23355 […] by Etest method in presence of 4 ug/ml NAB7064; type: functional
Klebsiella pneumoniae [36] = experiment: Antibacterial activity against Klebsiella pneumoniae ATCC 13883 by Etest method in presence of 1 ug/ml NAB7061; type: functional; in short: as §3
Pseudomonas aeruginosa [37] = experiment: Antibacterial activity against Pseudomonas aeruginosa ATCC 27853by Etest method in presence of 0.5 ug/ml NAB739; type: functional; in short: as §3
Klebsiella pneumoniae [38] = experiment: Antibacterial activity against Klebsiella pneumoniae ATCC 13883 by Etest method in presence of 2 ug/ml NAB7061; type: functional; in short: as §3
Escherichia coli [39] = experiment: Antibacterial activity against Escherichia coli ATCC […] by Etest method in presence of 4 ug/ml NAB7064; type: functional
Enterobacter cloacae [40] = experiment: Antibacterial activity against Enterobacter cloacae by Etest method in presence of 4 ug/ml NAB7068; type: functional
Klebsiella oxytoca [41] = experiment: Antibacterial activity against Klebsiella oxytoca ATCC 13182 by Etest method in presence of 4 ug/ml NAB7065; type: functional
Pseudomonas aeruginosa [42] = experiment: Antibacterial activity against Pseudomonas aeruginosa ATCC 27853by Etest method in presence of 2 ug/ml NAB739; type: functional
Acinetobacter baumannii [43] = experiment: Antibacterial activity against Acinetobacter baumannii F264 by Etest method in presence of 0.5 ug/ml NAB739; type: functional
Proteus vulgaris = experiment: Antibacterial activity against Proteus vulgaris ATCC 13315 by Etest method in presence of 4 ug/ml NAB7074; type: functional
Acinetobacter baumannii [44] = experiment: as §5; type: functional; remark: listed apart in the source
Pseudomonas aeruginosa [45] = experiment: Antibacterial activity against Pseudomonas aeruginosa ATCC 27853 by Etest method in presence of 4 ug/ml NAB7075; type: functional
Escherichia coli [46] = experiment: Antibacterial activity against Escherichia coli ATCC […] by Etest method in presence of 2 ug/ml NAB7062; type: functional
Acinetobacter baumannii [47] = experiment: Antibacterial activity against Acinetobacter baumannii ATCC 19606 by Etest method in presence of 0.5 ug/ml NAB739; type: functional
Escherichia coli [48] = experiment: Antibacterial activity against Escherichia coli IH3080 by Etest method in presence of 4 ug/ml NAB7064; type: functional

**Q.** With `CCCCCCCC(=O)N[C@H](C(=O)N[C@H](CO)C(=O)N[C@H]1CCNC(=O)[C@H]([C@@H](C)O)NC(=O)[C@H](CCN)NC(=O)[C@H](CCN)NC(=O)[C@H](CC(C)C)NC(=O)[C@H](Cc2ccccc2)NC(=O)[C@H](CCN)NC1=O)[C@@H](C)O` as the compound, how does the Activity (Escherichia coli [1]) read?
**A.** Active

**Q.** For `CCCCCCCCCC(=O)N[C@H](C(=O)N[C@H](CO)C(=O)N[C@H]1CCNC(=O)[C@H]([C@@H](C)O)NC(=O)[C@H](CCN)NC(=O)[C@H](CCN)NC(=O)[C@H](CC(C)C)NC(=O)[C@@H](Cc2ccccc2)NC(=O)[C@H](CCN)NC1=O)[C@@H](C)O` (Decanoyl-T[dS][Dab][Dab][dF]L[Dab][Dab]T; lactam 3-C), which IC50 [2] is on record?
**A.** 198 µM

**Q.** What about the Activity (V79) of the same compound?
**A.** Non-toxic

**Q.** For `CCCCCCCC(=O)N[C@H](C(=O)N[C@@H](CC)C(=O)N[C@H]1CCNC(=O)[C@H]([C@@H](C)O)NC(=O)[C@H](CCN)NC(=O)[C@H](CCN)NC(=O)[C@H](CC(C)C)NC(=O)[C@@H](Cc2ccccc2)NC(=O)[C@H](CCN)NC1=O)[C@@H](C)O` (Octanoyl-T[Abu][Dab][Dab][dF]L[Dab][Dab]T; lactam 3-C), which IC50 [2] is on record?
**A.** 187 µM

**Q.** And the Activity (V79)?
**A.** Non-toxic

**Q.** What does the source list for `CC[C@H]1OC(=O)[C@H](C)[C@@H](O[C@H]2C[C@@](C)(OC)[C@@H](O)[C@H](C)O2)[C@H](C)[C@@H](O[C@@H]2O[C@H](C)C[C@H](N(C)C)[C@H]2O)[C@](C)(OC)C[C@@H](C)C(=O)[C@H](C)[C@@H](O)[C@]1(C)O` [CLARITHROMYCIN]?
**A.** MIC (Escherichia coli [3]): 16 µg/mL (≈ 21.4 µM); MIC (Enterobacter cloacae [4]): 0.38 µg/mL; MIC (Klebsiella pneumoniae [5]): 24 µg/mL; MIC (Escherichia coli [6]): 0.105 µg/mL; MIC (Pseudomonas aeruginosa [7]): 32 µg/mL; MIC (Enterobacter cloacae [8]): 0.273 µg/mL; MIC (Escherichia coli [9]): 0.25 µg/mL; MIC (Serratia marcescens): 96 µg/mL; MIC (Enterobacter cloacae [10]): 32 µg/mL; MIC (Pseudomonas aeruginosa [11]): 32 µg/mL; MIC (Acinetobacter baumannii [12]): 6 µg/mL (≈ 8.02 µM); MIC (Escherichia coli [13]): 12 µg/mL (≈ 16 µM); MIC (Klebsiella oxytoca [14]): 0.19 µg/mL; MIC (Escherichia coli [15]): 0.5 µg/mL; MIC (Escherichia coli [16]): 0.5 µg/mL; MIC (Acinetobacter baumannii [17]): 8 µg/mL (≈ 10.7 µM); MIC (Pseudomonas aeruginosa [18]): 12 µg/mL; MIC (Citrobacter freundii): 0.125 µg/mL; MIC (Acinetobacter baumannii [19]): 0.5 µg/mL; MIC (Acinetobacter baumannii [20]): 0.25 µg/mL; MIC (Enterobacter cloacae [21]): 1.5 µg/mL; MIC (Klebsiella pneumoniae [22]): ≤ 0.141 µg/mL; MIC (Klebsiella pneumoniae [23]): 0.25 µg/mL; MIC (Escherichia coli [24]): 0.032 µg/mL; MIC (Acinetobacter baumannii [25]): 1 µg/mL; MIC (Acinetobacter baumannii [26]): 0.125 µg/mL; MIC (Klebsiella pneumoniae [27]): 12 µg/mL (≈ 16 µM); MIC (Proteus mirabilis): 24 µg/mL; MIC (Klebsiella pneumoniae [28]): 0.19 µg/mL; MIC (Acinetobacter baumannii [29]): 2 µg/mL; MIC (Acinetobacter baumannii [30]): 1.5 µg/mL; MIC (Pseudomonas aeruginosa [31]): 48 µg/mL (≈ 64.2 µM); MIC (Escherichia coli [32]): 1 µg/mL; MIC (Acinetobacter baumannii [33]): 0.094 µg/mL; MIC (Enterobacter cloacae [34]): 64 µg/mL (≈ 85.6 µM); MIC (Enterobacter cloacae [35]): 0.25 µg/mL; MIC (Klebsiella pneumoniae [36]): 2 µg/mL; MIC (Pseudomonas aeruginosa [37]): 16 µg/mL; MIC (Klebsiella pneumoniae [38]): 1 µg/mL; MIC (Escherichia coli [39]): 0.094 µg/mL; MIC (Enterobacter cloacae [40]): 0.047 µg/mL; MIC (Klebsiella oxytoca [41]): 0.25 µg/mL; MIC (Pseudomonas aeruginosa [42]): 3 µg/mL; MIC (Acinetobacter baumannii [43]): 0.5 µg/mL; MIC (Proteus vulgaris): 24 µg/mL; MIC (Acinetobacter baumannii [44]): 1.5 µg/mL; MIC (Pseudomonas aeruginosa [45]): 32 µg/mL; MIC (Escherichia coli [46]): 0.19 µg/mL; MIC (Acinetobacter baumannii [47]): 0.5 µg/mL; MIC (Escherichia coli [48]): 0.047 µg/mL
